Measured values published in ChEMBL document CHEMBL1122782, “Bulky amine analogues of ketoprofen: potent antiinflammatory agents” (J Med Chem, 1984).

Columns and labels:
Rattus norvegicus [1] = assay: The mean increase in paw volume was compared between drug treated groups and placebo to calculate the percent inhibition in rats at 0.08 mmol/kg by carrageenan Edema Assay; 40-49; assay type: functional
Rattus norvegicus [2] = assay: The percent inhibition was calculated from the average differences in hind paw volume between the adjuvant injected controls and the adjuvant-injected medicated rats at 0.08 mmol/kg; 70-79; assay type: functional
Rattus norvegicus [3] = assay: The mean increase in paw volume was compared between drug treated groups and placebo to calculate the percent inhibition in rats at 0.02 mmol/kg by carrageenan Edema Assay; 0-19; assay type: functional
Rattus norvegicus [4] = assay: The mean increase in paw volume was compared between drug treated groups and placebo to calculate the percent inhibition in rats at 0.02 mmol/kg by carrageenan Edema Assay; 20-29; assay type: functional
Rattus norvegicus [5] = assay: The percent inhibition was calculated from the average differences in hind paw volume between the adjuvant injected controls and the adjuvant-injected medicated rats at 0.08 mmol/kg; 60-69; assay type: functional; conditions: Rattus norvegicus
Rattus norvegicus [6] = assay: The percent inhibition was calculated from the average differences in hind paw volume between the adjuvant injected controls and the adjuvant-injected medicated rats at 0.08 mmol/kg; 90-99; assay type: functional
Rattus norvegicus [7] = organism: Rattus norvegicus; assay: Compound was evaluated for highest non-ulcerogenic dose (less than 50% ulcer incidence); assay type: functional; conditions: read-out: ED50
Outline: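 Taken from the 21-day adjuvant arthritis test in male Sprague-Dawley rats dosed orally each day from the day of adjuvant injection. Small intestines and stomachs were examined for ulceration at the end. The value is the highest dose giving less than 50% ulcer incidence.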

Rattus norvegicus [8] = assay: Antiinflammatory efficacy is measured by the percent inhibition of paw volume during the 3 week adjuvant arthritis test at 0.005 mM/kg (2.11 mg); assay type: functional
Outline: (§1)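 Male Sprague-Dawley rats (200–230 g) were used in groups of eight. Each received 0.1 mL of 0.6% M. butyricum in heavy mineral oil into the plantar tissue of one hind paw. Daily oral gavage in 1% gum tragacanth or corn oil-water emulsion began on the injection day and ran 21 days. Total hind paw volume was measured by mercury displacement, and inhibition was taken versus vehicle-treated adjuvant controls.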

Rattus norvegicus [9] = assay: The mean increase in paw volume was compared between drug treated groups and placebo to calculate the percent inhibition in rats at 0.02 mmol/kg by carrageenan Edema Assay; 30-39; assay type: functional; conditions: Rattus norvegicus
Rattus norvegicus [10] = assay: The percent inhibition was calculated from the average differences in hind paw volume between the adjuvant injected controls and the adjuvant-injected medicated rats at 0.08 mmol/kg; 80-89; assay type: functional
Rattus norvegicus [11] = assay: Ulcerogenicity was measured in intestine during the 3 week adjuvant arthritis test, no of animals with ulcers out of 4 animals tested at 0.02 mM/kg (8.43 mg) was reported; assay type: functional
Outline: (§2)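 In the 21-day adjuvant arthritis model, male Sprague-Dawley rats (200–230 g) received an M. butyricum mineral-oil suspension into one hind paw. They were dosed daily by gavage from the day of injection. At the end of the study the rats were killed, and the small intestines were examined for ulcers. Results are given as the number of ulcerated animals over the number tested.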

Rattus norvegicus [12] = assay: Ulcerogenicity was measured in stomach during the 3 week adjuvant arthritis test, no of animals with ulcers out of 8 animals tested at 0.08 mM/kg (33.7 mg) was reported; assay type: functional
Outline: (§3)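 Male Sprague-Dawley rats (200–230 g) were injected in the plantar tissue of one hind paw with 0.1 mL of 0.6% M. butyricum suspension in heavy mineral oil. Daily oral gavage began on the day of adjuvant injection and ran for the 21 days, with drug suspended in 1% gum tragacanth or a corn oil-water emulsion. At the end the rats were sacrificed and the small intestine and stomach were examined for ulcers. Results are given as animals with ulcers/animals tested.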

Rattus norvegicus [13] = assay: Ulcerogenicity was measured in intestine during the 3 week adjuvant arthritis test, no of animals with ulcers out of 8 animals tested at 0.08 mM/kg (33.7 mg) was reported; assay type: functional; outline: as §2
Rattus norvegicus [14] = assay: Ulcerogenicity was measured in stomach during the 3 week adjuvant arthritis test, no of animals with ulcers out of 4 animals tested at 0.02 mM/kg (8.43 mg) was reported; assay type: functional; outline: as §3
Rattus norvegicus [15] = assay: Ulcerogenicity was measured in intestine during the 3 week adjuvant arthritis test, no of animals with ulcers out of animals tested at 0.16 mM/kg (67.4 mg) was reported; toxic; assay type: functional, organism-based; outline: as §3
Rattus norvegicus [16] = assay: Antiinflammatory efficacy is measured by the weight gain in rats during the 3 week adjuvant arthritis test at 0.08 mM/kg (33.7 mg); assay type: functional
Outline: (§4)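 Rats were adjuvant-injected (M. butyricum in mineral oil, one hind paw) or given a mineral-oil placebo. They were dosed by gavage daily for 21 days from the injection day, with vehicle only for both control groups, then weighed at the end. Weight gain % = (treated − adjuvant control)/(negative control − adjuvant control) × 100.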

Rattus norvegicus [17] = assay: Antiinflammatory efficacy is measured by the weight gain in rats during the 3 week adjuvant arthritis test at 0.02 mM/kg (8.43 mg); assay type: functional; outline: as §4
Rattus norvegicus [18] = assay: Antiinflammatory efficacy is measured by the weight gain in rats during the 3 week adjuvant arthritis test at 0.005 mM/kg (2.11 mg); assay type: functional; outline: as §4
Rattus norvegicus [19] = assay: Antiinflammatory efficacy is measured by the percent inhibition of paw volume during the 3 week adjuvant arthritis test at 0.02 mM/kg (8.43 mg); assay type: functional; outline: as §1
Rattus norvegicus [20] = assay: Antiinflammatory efficacy is measured by the percent inhibition of paw volume during the 3 week adjuvant arthritis test at 0.08 mM/kg (33.7 mg); assay type: functional; outline: as §1
Rattus norvegicus [21] = assay: The mean increase in paw volume was compared between drug treated groups and placebo to calculate the percent inhibition in rats at 0.02 mmol/kg by carrageenan Edema Assay; 40-49; assay type: functional
Rattus norvegicus [22] = assay: The mean increase in paw volume was compared between drug treated groups and placebo to calculate the percent inhibition in rats at 0.08 mmol/kg by carrageenan Edema Assay; 30-39; assay type: functional
Rattus norvegicus [23] = assay: Antiinflammatory efficacy is measured by the percent inhibition of paw volume during the 3 week adjuvant arthritis test at 0.006 mM/kg ([…]); assay type: functional; outline: as §1
Rattus norvegicus [24] = assay: Antiinflammatory efficacy is measured by the percent inhibition of paw volume during the 3 week adjuvant arthritis test at 0.009 mM/kg (2.29 mg); assay type: functional; outline: as §1
Rattus norvegicus [25] = assay: The mean increase in paw volume was compared between drug treated groups and placebo to calculate the percent inhibition in rats at 0.02 mmol/kg by carrageenan Edema Assay; 60-69; assay type: functional
Rattus norvegicus [26] = assay: The percent inhibition was calculated from the average differences in hind paw volume between the adjuvant injected controls and the adjuvant-injected medicated rats at 0.08 mmol/kg; 0.009-82; assay type: functional; conditions: read-out: Inhibition
Rattus norvegicus [27] = assay: Potency relative to phenylbutazone at 0.006 mM/kg; assay type: functional
Outline: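 21-day adjuvant arthritis in male Sprague-Dawley rats (0.6% M. butyricum in mineral oil, intraplantar), with daily oral gavage from the day of adjuvant injection. Total hind-paw volume was measured by mercury displacement and percent inhibition calculated against adjuvant controls. The ED50 for 50% inhibition of paw volume was expressed relative to phenylbutazone, with 95% confidence limits.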

Rattus norvegicus [28] = assay: Antiinflammatory efficacy is measured by the percent inhibition of paw volume during the 3 week adjuvant arthritis test at 0.002 mM/kg (0.51 mg); assay type: functional; outline: as §1
Rattus norvegicus [29] = assay: Ulcerogenicity was measured in intestine during the 3 week adjuvant arthritis test, no of animals with ulcers out of 4 animals tested at 0.002 mM/kg (0.51 mg) was reported; assay type: functional
Outline: (§5)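 Male Sprague-Dawley rats (200–230 g) got 0.1 mL of a 0.6% M. butyricum adjuvant suspension in heavy mineral oil into the plantar tissue of one hind paw. Oral gavage dosing started the same day and continued daily for 21 days, in 1% gum tragacanth or corn oil-water emulsion. At the end, rats were killed and the small intestine and stomach were examined for ulcers, reported as animals with ulcers over animals tested.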

Rattus norvegicus [30] = assay: Ulcerogenicity was measured in intestine during the 3 week adjuvant arthritis test, no of animals with ulcers out of 24 animals tested at 0.009 mM/kg (2.29 mg) was reported; assay type: functional; outline: as §5
Rattus norvegicus [31] = assay: Ulcerogenicity was measured in intestine during the 3 week adjuvant arthritis test, no of animals with ulcers out of animals tested at 0.06 mM/kg (15.2 mg) was reported; toxic; assay type: functional, organism-based; outline: as §5
Rattus norvegicus [32] = assay: Ulcerogenicity was measured in stomach during the 3 week adjuvant arthritis test, no of animals with ulcers out of 24 animals tested at 0.009 mM/kg (2.29 mg) was reported; assay type: functional; outline: as §5
Rattus norvegicus [33] = assay: Ulcerogenicity was measured in stomach during the 3 week adjuvant arthritis test, no of animals with ulcers out of 31 animals tested at 0.03 mM/kg (7.62 mg) was reported; assay type: functional; outline: as §5
Rattus norvegicus [34] = assay: Ulcerogenicity was measured in stomach during the 3 week adjuvant arthritis test, no of animals with ulcers out of 4 animals tested at 0.002 mM/kg (0.51 mg) was reported; assay type: functional; outline: as §5
Rattus norvegicus [35] = assay: Antiinflammatory efficacy is measured by the weight gain in rats during the 3 week adjuvant arthritis test at 0.009 mM/kg (2.29 mg); assay type: functional; outline: as §4
Rattus norvegicus [36] = assay: Antiinflammatory efficacy is measured by the weight gain in rats during the 3 week adjuvant arthritis test at 0.002 mM/kg (0.51 mg); assay type: functional; outline: as §4
Rattus norvegicus [37] = assay: Antiinflammatory efficacy is measured by the weight gain in rats during the 3 week adjuvant arthritis test at 0.006 mM/kg (0.152 mg); assay type: functional; outline: as §4
Rattus norvegicus [38] = assay: Ulcerogenicity was measured in intestine during the 3 week adjuvant arthritis test, no of animals with ulcers out of 31 animals tested at 0.03 mM/kg (7.62 mg) was reported; assay type: functional; outline: as §5

Work on `CC(CN1CCCC1CC1CCCCC1)c1cccc(C(=O)c2ccccc2)c1` (stereo unspecified) yielded an inhibition in vivo at 80 µmol/kg (Rattus norvegicus [1]) of 40% and an inhibition in vivo at 80 µmol/kg (Rattus norvegicus [2]) of 70%.

Compound `CC(CN1CCCCC1CC1CCCCC1)c1cccc(C(O)c2cccc(Cl)c2)c1` (stereo unspecified) has an inhibition in vivo at 20 µmol/kg (Rattus norvegicus [3]) of 0%.

With `COc1ccc(C(=O)c2cccc(C(C)CN3CCCCC3CC3CCCCC3)c2)cc1` (stereo unspecified) the inhibition in vivo at 20 µmol/kg (Rattus norvegicus [4]) was 20% and the inhibition in vivo at 80 µmol/kg (Rattus norvegicus [5]) was 60%.

`CC(CN1CCC(CN2CCCCC2)CC1)c1cccc(C(=O)c2ccccc2)c1` (stereo unspecified) was tested, and the inhibition in vivo at 80 µmol/kg (Rattus norvegicus [1]) was 40% and the inhibition in vivo at 80 µmol/kg (Rattus norvegicus [6]) was 90%.

In the case of `CC(CN1CCCCC1CC1CCCCC1)c1cccc(C(=O)c2ccc(F)cc2)c1` (stereo unspecified), the highest non-ulcerogenic dose (Rattus norvegicus [7]) was 3 µmol/kg, the Inhibition (Rattus norvegicus [8]) was 61% and the inhibition in vivo at 20 µmol/kg (Rattus norvegicus [9]) was 30%. The inhibition in vivo at 80 µmol/kg (Rattus norvegicus [10]) was 80%, the Ulcerogenic index (Rattus norvegicus [11]) was 1 and the Ulcerogenic index (Rattus norvegicus [12]) was 1. For the same compound, the Ulcerogenic index (Rattus norvegicus [13]) was 3, the Ulcerogenic index (Rattus norvegicus [14]) was 0 and the Ulcerogenic index (Rattus norvegicus [15]) was “Toxic”. The Weight gain (Rattus norvegicus [16]) was 81%, the Weight gain (Rattus norvegicus [17]) was 31% and the Weight gain (Rattus norvegicus [18]) was 50%. For the same compound, the Inhibition (Rattus norvegicus [19]) was 55% and the Inhibition (Rattus norvegicus [20]) was 85%.

`CC(CN1CCCCC1CC1CCCCC1)c1cccc(/C(=N\O)c2ccccc2)c1` (stereo unspecified) gave an inhibition in vivo at 20 µmol/kg (Rattus norvegicus [21]) of 40% and an inhibition in vivo at 80 µmol/kg (Rattus norvegicus [6]) of 90%.

`Cc1ccc(C(O)c2cccc(C(C)CN3CCCCC3CC3CCCCC3)c2)cc1` (stereo unspecified) showed an inhibition in vivo at 20 µmol/kg (Rattus norvegicus [3]) of 0%.

`CC(CN1CCCCC1CC1CCCCC1)c1cccc(C(=O)c2ccc(Cl)c(Cl)c2)c1` (stereo unspecified) was tested, and the inhibition in vivo at 20 µmol/kg (Rattus norvegicus [3]) was 0%.

`COc1ccc(C(O)c2cccc(C(C)CN3CCCCC3CC3CCCCC3)c2)cc1` (stereo unspecified) showed an inhibition in vivo at 20 µmol/kg (Rattus norvegicus [3]) of 0%.

For `CC(CN1CCCCC1CC1CCCCC1)c1cccc(Cc2ccccc2)c1` (stereo unspecified), the inhibition in vivo at 20 µmol/kg (Rattus norvegicus [4]) was 20% and the inhibition in vivo at 80 µmol/kg (Rattus norvegicus [6]) was 90%.

With `NC(c1ccccc1)c1cccc(CCN2CCOCC2)c1` (stereo unspecified) the inhibition in vivo at 20 µmol/kg (Rattus norvegicus [3]) was 0%.

`CC(CN1CCCCC1CC1CCCCC1)c1cccc(C(C)(O)c2ccccc2)c1` (stereo unspecified) gave an inhibition in vivo at 20 µmol/kg (Rattus norvegicus [3]) of 0%.

`O=C(c1ccccc1)c1cccc(CCN2CCCCC2CC2CCCCC2)c1` (stereo unspecified) showed an inhibition in vivo at 20 µmol/kg (Rattus norvegicus [4]) of 20%.

Compound `CC(CN1CCCCC1CCCC1CCCCC1)c1cccc(C(O)c2ccccc2)c1` (stereo unspecified) has an inhibition in vivo at 20 µmol/kg (Rattus norvegicus [9]) of 30%.

In the case of `CC(CN1CCCCC1CCC1CCCCC1)c1cccc(C(=O)c2ccccc2)c1` (stereo unspecified), the inhibition in vivo at 80 µmol/kg (Rattus norvegicus [22]) was 30% and the inhibition in vivo at 80 µmol/kg (Rattus norvegicus [6]) was 90%.

For `CC(C(=O)O)c1cccc(C(=O)c2ccccc2)c1` (stereo unspecified) [KETOPROFEN], the highest non-ulcerogenic dose (Rattus norvegicus [7]) was 1 µmol/kg, the Inhibition (Rattus norvegicus [23]) was 31% and the Inhibition (Rattus norvegicus [24]) was 82%. It also gave an inhibition in vivo at 20 µmol/kg (Rattus norvegicus [25]) of 60%, an inhibition in vivo at 80 µmol/kg (Rattus norvegicus [26]) of 82% and a Relative potency (Rattus norvegicus [27]) of 32.4%. It also gave an Inhibition (Rattus norvegicus [28]) of 68%, a Ulcerogenic index (Rattus norvegicus [29]) of 0 and a Ulcerogenic index (Rattus norvegicus [30]) of 4. For the same compound, the Ulcerogenic index (Rattus norvegicus [31]) was “Toxic”, the Ulcerogenic index (Rattus norvegicus [32]) was 6 and the Ulcerogenic index (Rattus norvegicus [33]) was 3. The Ulcerogenic index (Rattus norvegicus [34]) was 0, the Weight gain (Rattus norvegicus [35]) was 79% and the Weight gain (Rattus norvegicus [36]) was 35%. The Weight gain (Rattus norvegicus [37]) was 21% and the Ulcerogenic index (Rattus norvegicus [38]) was 22.
